# Columns and labels:
# Type in all cases: functional
# Enterobacter cloacae = assay: In vitro minimum inhibitory concentration (MIC) against Enterobacter cloacae A 9656 at 37 degrees C for 18 h.
# Enterococcus faecalis = assay: In vitro minimum inhibitory concentration (MIC) against Enterococcus faecalis A 9808 at 37 degrees C for 18 h.
# How it was run: (§1)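 Two-fold serial broth dilution in nutrient broth. Inoculum adjusted to 10^6 cfu/mL. Compounds tested from 0.0005 to 250 µg/mL.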
# Morganella morganii = assay: In vitro minimum inhibitory concentration (MIC) against Morganella morganii A 15153 at 37 degrees C for 18 h.; how it was run: as §1
# Enterococcus faecium = assay: In vitro minimum inhibitory concentration (MIC) against Enterococcus faecium A 24885 at 37 degrees C for 18 h.; how it was run: as §1
# Staphylococcus aureus = assay: In vitro minimum inhibitory concentration (MIC) against Staphylococcus aureus Smith A 9537 at 37 degrees C for 18 hr; how it was run: as §1
# Escherichia coli = assay: In vitro minimum inhibitory concentration (MIC) against Escherichia coli A 15119 at 37 degrees C for 18 h.; how it was run: as §1
# Serratia marcescens = assay: In vitro minimum inhibitory concentration (MIC) against Serratia marcescens A 20019 at 37 degrees C for 18 hr; how it was run: as §1
# Pseudomonas aeruginosa = assay: In vitro minimum inhibitory concentration (MIC) against Pseudomonas aeruginosa A 9843 at 37 degree C for 18 h; how it was run: as §1
# Klebsiella pneumoniae = assay: In vitro minimum inhibitory concentration (MIC) against Klebsiella pneumoniae A 9664 at 37 degrees C for 18 h.; how it was run: as §1
Compound,MIC (Enterobacter cloacae) [µg/mL],MIC (Enterococcus faecalis) [µg/mL],MIC (Morganella morganii) [µg/mL],MIC (Enterococcus faecium) [µg/mL],MIC (Staphylococcus aureus) [µg/mL],MIC (Escherichia coli) [µg/mL],MIC (Serratia marcescens) [µg/mL],MIC (Pseudomonas aeruginosa) [µg/mL],MIC (Klebsiella pneumoniae) [µg/mL]
CC(C)(C)n1cc(C(=O)O)c(=O)c2cc(F)c(N3C[C@@H](N)[C@H](F)C3)nc21.CS(=O)(=O)O,0.5,0.25,0.5,2,0.003,0.5,0.5,2,0.5
CC(C)(C)n1cc(C(=O)O)c(=O)c2cc(F)c(N3CCNC(c4ccccc4)C3)cc21.CS(=O)(=O)O (configuration not stated),0.13,0.5,0.5,4,0.06,0.06,2,1,0.25
CC(C)(C)n1cc(C(=O)O)c(=O)c2cc(F)c(N3C4CCC3CNC4)nc21.CS(=O)(=O)O,0.25,0.5,0.5,4,0.06,0.06,0.5,2,0.13
CC(C)(C)n1cc(C(=O)O)c(=O)c2cc(F)c(N3CCNC(c4ccccc4)C3)nc21.CS(=O)(=O)O (configuration not stated),0.06,1,1,8,0.03,0.06,2,4,0.06
CC[C@H]1CN(c2nc3c(cc2F)c(=O)c(C(=O)O)cn3C(C)(C)C)C[C@@H]1N.CS(=O)(=O)O,0.03,0.13,0.25,2,0.015,0.03,0.25,1,0.06
CC(C)(C)n1cc(C(=O)O)c(=O)c2cc(F)c(N3CC4CCC(C3)N4)nc21.CS(=O)(=O)O,0.25,1,0.5,4,0.06,0.13,1,4,0.13

# The next lines start with the values.
MIC (Enterobacter cloacae) [µg/mL],MIC (Enterococcus faecalis) [µg/mL],MIC (Morganella morganii) [µg/mL],MIC (Enterococcus faecium) [µg/mL],MIC (Staphylococcus aureus) [µg/mL],MIC (Escherichia coli) [µg/mL],MIC (Serratia marcescens) [µg/mL],MIC (Pseudomonas aeruginosa) [µg/mL],MIC (Klebsiella pneumoniae) [µg/mL],Compound
0.06,0.25,0.5,2,0.015,0.13,0.5,1,0.13,CC[C@H]1CN(c2nc3c(cc2F)c(=O)c(C(=O)O)cn3C(C)(C)C)C[C@H]1N.Cl
0.5,0.5,2,4,0.06,0.25,8,8,1,CCNCC1CCN(c2cc3c(cc2F)c(=O)c(C(=O)O)cn3C(C)(C)C)C1 (configuration not stated)
0.06,0.5,1,2,0.03,0.13,1,1,0.13,CC(C)(C)n1cc(C(=O)O)c(=O)c2cc(F)c(N3CC4CCC3CN4)nc21 (configuration not stated)
1,0.5,0.5,8,0.03,0.25,1,1,0.13,CN(C)C1CCN(c2nc3c(cc2F)c(=O)c(C(=O)O)cn3C(C)(C)C)C1 (configuration not stated)
0.25,1,1,4,0.13,0.5,2,2,0.25,CC(C)(C)n1cc(C(=O)O)c(=O)c2cc(F)c(N3CC4CCC3CN4)cc21 (configuration not stated)
0.5,0.25,1,2,0.03,0.5,2,1,0.25,CC(C)(C)n1cc(C(=O)O)c(=O)c2cc(F)c(N3CCC(CN)C3)nc21 (configuration not stated)
0.06,1,1,4,0.13,0.03,1,4,0.13,CC1CN(c2nc3c(cc2F)c(=O)c(C(=O)O)cn3C(C)(C)C)CCN1C (configuration not stated)

# From ChEMBL document CHEMBL1124759, “Fluoronaphthyridines and quinolones as antibacterial agents. 2. Synthesis and structure-activity relationships of new 1-tert-butyl 7-substituted derivatives” (J Med Chem, 1990)
